Variants at the floor of the assay were thinned out.
B1: tRNA (parent)
chain: GUUCCGUUGGCGUAAUGGUAACGCGUCUCCCUCCUAAGGAGAAGACUGCGGGUUCGAGUCCCGUACGGAACG

Variants of: B1
Test: yeast fitness relative to wild type (ratio to wild type); higher = fitter; tRNA-Arg(CCU), competitive growth, 37 C, YPD
Procedure, shortened: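 Amplicons of the tRNA-Arg(CCU) gene were sequenced, 100-nucleotide paired-end, from the start population and from each end population of a pooled yeast competition. The competition, in six parallel replicates, lasted 24 hours in YPD at 37°C. Fitness relative to wild type was calculated from changes in genotype frequencies. Genotypes had to have ≥ 100 starting reads, and estimates < 0.5 were set to 0.5.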

Compared with C31U G48C C66U, U32C A40U C55A G56C is lower in yeast fitness: 0.741 for the first, no more than 0.5 for the second.

Compared with C31U G56A G63C, U32G C46A C66U is higher in yeast fitness: no more than 0.5 for the first, 0.538 for the second.

Going from U32C C34U to C31U G67C, the yeast fitness rises from 0.788 to 0.902.

First: U32C C46G G52C G68C
Second: C33A G38C C46A G58C
The yeast fitness of the first is lower: no more than 0.5 for the first, 0.698 for the second.

Going from U32C C55U C62U to U32A A37C G51C A57U, the yeast fitness falls from 0.653 to no more than 0.5.

Going from U32G C61A to U32A A42U, the yeast fitness rises from 0.535 to 0.861.

First: U32G C61U C66U A69G
Second: U32C C60G
The yeast fitness of the first is lower: no more than 0.5 for the first, 0.552 for the second.

Compared with C33G A70G, C33G A42G G52A C62U A70U is lower in yeast fitness: 0.633 for the first, no more than 0.5 for the second.

Compared with C31U G52C U54A C66U, U32C G51A A70U is higher in yeast fitness: no more than 0.5 for the first, 0.868 for the second.

First: C33A U54G A70C
Second: U32C A40U A69C
The yeast fitness of the first is lower: no more than 0.5 for the first, 0.747 for the second.

U32G G39C C62G G68A and C33G A42G G52A A70U cannot be ordered by yeast fitness: no more than 0.5 for the first, no more than 0.5 for the second.

First: U32C G58A
Second: C33G A40U A70G
The yeast fitness of the first is higher: 0.798 for the first, 0.545 for the second.

First: U32A C33U G52A
Second: C33A G50A
The yeast fitness of the first is higher: 0.597 for the first, 0.545 for the second.

Compared with C33G G67A, C33A C46U U59C G67A G68C is lower in yeast fitness: 0.672 for the first, no more than 0.5 for the second.

First: U32G C46U A69U
Second: U32A C46U G63C
The yeast fitness of the first is higher: 0.602 for the first, no more than 0.5 for the second.

U32C C34U U53A C66U and C33G A37G C46A C49U cannot be ordered by yeast fitness: no more than 0.5 for the first, no more than 0.5 for the second.

Compared with C33A A57G, C33A A57U is lower in yeast fitness: 0.781 for the first, 0.564 for the second.

Going from U32C U47A to U32G U35G A36C C61G A70G, the yeast fitness falls from 0.9 to 0.583.

First: C33G C62U
Second: U32A A45U A69C
The yeast fitness of the first is higher: 0.758 for the first, 0.706 for the second.

Compared with U32A C55U, C33A G39C C49U U54A is lower in yeast fitness: 0.501 for the first, no more than 0.5 for the second.

Compared with U32A A45U, U32A A40U G41C C46A G52A is lower in yeast fitness: 0.789 for the first, 0.656 for the second.

U32G C33A U47A C62U C66G and C33G A57U G68A A69U cannot be ordered by yeast fitness: no more than 0.5 for the first, no more than 0.5 for the second.

Going from C31U U47A G51U to C31U U54C U59C, the yeast fitness rises from no more than 0.5 to 0.562.

U32C A36U C61G and U32C A36U C61U cannot be ordered by yeast fitness: no more than 0.5 for the first, no more than 0.5 for the second.

Going from U32A G63U U64A A65U to C33G A37G A43C G58C, the yeast fitness falls from 0.634 to 0.547.

Going from U32A A40C G58C G63A to U32G A45G A69U, the yeast fitness rises from no more than 0.5 to 0.553.

C33A A36C C46G C62G A69U and U32G C33U A37G A43C cannot be ordered by yeast fitness: no more than 0.5 for the first, no more than 0.5 for the second.

Compared with U32A A43G C61U, U32G A69C is higher in yeast fitness: no more than 0.5 for the first, 0.848 for the second.

Compared with U32G U35A G38C G51C C66U, C33G C62A G63C is lower in yeast fitness: 0.579 for the first, no more than 0.5 for the second.

Compared with U32C G39A, U32C G39U is lower in yeast fitness: 0.928 for the first, 0.911 for the second.

First: C33G A36U A57C
Second: C31U G41C C61U
The yeast fitness of the first is lower: no more than 0.5 for the first, 0.574 for the second.

C33A C34G G50A A70U and C33G G41A A69C cannot be ordered by yeast fitness: no more than 0.5 for the first, no more than 0.5 for the second.

Going from U32G C61U C66U to C33G C34G C46G, the yeast fitness falls from 0.577 to no more than 0.5.

C31U G52C A65U and C33G C61A C62U cannot be ordered by yeast fitness: no more than 0.5 for the first, no more than 0.5 for the second.

Going from C33G A65G to C33G G44A G56A A65G, the yeast fitness falls from 0.734 to 0.554.

First: C33G G39U A69C
Second: C31U G50A G67A
The yeast fitness of the first is lower: no more than 0.5 for the first, 0.63 for the second.

Compared with C33G U35C, C33G U35A is lower in yeast fitness: 0.603 for the first, no more than 0.5 for the second.

Compared with C31U G41A A69U, C33A A70U is lower in yeast fitness: 0.808 for the first, 0.655 for the second.

First: U32C A37G C55A A65U G68C
Second: U32C G58A C62U A69C
The yeast fitness of the first is lower: 0.575 for the first, 0.716 for the second.

Going from U32C A70C to U32C A70U, the yeast fitness falls from 0.991 to 0.935.

Compared with U32G U35A G48A G63C A69G, C31U G39A A45C is higher in yeast fitness: 0.524 for the first, 0.677 for the second.

U32A G41C A65U and C31U G48A C61U A65C cannot be ordered by yeast fitness: no more than 0.5 for the first, no more than 0.5 for the second.

U32G G51A C55G and C33G A40C C62G cannot be ordered by yeast fitness: no more than 0.5 for the first, no more than 0.5 for the second.

First: C33G A45U C46U G56C
Second: U32C G56C
The yeast fitness of the first is lower: no more than 0.5 for the first, 0.676 for the second.

Going from U32C A43C A69G to U32G A40U, the yeast fitness rises from no more than 0.5 to 0.624.

Compared with U32G A40C, U32A A37C A42C C49A U53A is lower in yeast fitness: 0.692 for the first, no more than 0.5 for the second.

Going from C33G G44A G56A C61U to C33G A42C C49G G58C C62G, the yeast fitness rises from no more than 0.5 to 0.513.

First: C31U U32C C33U
Second: U32C C66A
The yeast fitness of the first is lower: 0.667 for the first, 0.702 for the second.

U32A A42G C55U and C31U G38C G52C cannot be ordered by yeast fitness: no more than 0.5 for the first, no more than 0.5 for the second.

First: C31U G48A C61A
Second: U32C G41C U47C
The yeast fitness of the first is lower: 0.532 for the first, 0.592 for the second.

U32G A42G G58A C61U A70G and U32G C33G C66U A69U cannot be ordered by yeast fitness: no more than 0.5 for the first, no more than 0.5 for the second.

Going from U32A C34G C55G G68A A70C to U32C A43G A65C, the yeast fitness rises from no more than 0.5 to 0.913.

First: C33G C34U G38C U47A
Second: C33G G48A
The yeast fitness of the first is lower: 0.517 for the first, 0.629 for the second.

Going from U32G G50A to U32C A43C G52A C55U C60A, the yeast fitness falls from 0.714 to no more than 0.5.

Compared with U32C A37C, U32C A37U is lower in yeast fitness: 0.771 for the first, 0.729 for the second.

First: U32A C34A U53C U64A
Second: C33A U35C C46U C49U G52C C61U C66U A69U
The yeast fitness of the first is lower: no more than 0.5 for the first, 0.528 for the second.

First: C31U G39C G52C
Second: C33A A45G A70U
The yeast fitness of the first is lower: no more than 0.5 for the first, 0.638 for the second.

Going from U32C A36U G38A G50A to U32A A37C C60A, the yeast fitness falls from 0.584 to no more than 0.5.

First: U32A A36C A70G
Second: C33A C34G G50A
The yeast fitness of the first is lower: no more than 0.5 for the first, 0.517 for the second.

Compared with U32C G48A, U32C G48C is higher in yeast fitness: 0.76 for the first, 0.862 for the second.

First: C31U G44A A45U
Second: C31U G38C G63A G68C A69G
The yeast fitness of the first is higher: 0.893 for the first, 0.673 for the second.

Going from C31U G52C C60A to U32C A40U A43G, the yeast fitness rises from 0.632 to 0.684.

Going from C31U C66A to U32G G67C, the yeast fitness falls from 0.774 to 0.59.

Compared with C33G C49A C55G G56C, U32G C33G A70G is lower in yeast fitness: 0.561 for the first, no more than 0.5 for the second.

First: C33G A42U G63A
Second: C33G C55A G58A
The yeast fitness of the first is lower: 0.516 for the first, 0.609 for the second.

Compared with C31U G41C A43C, C33G A45U G51C is lower in yeast fitness: 0.722 for the first, no more than 0.5 for the second.

First: C31U U35C U53C
Second: U32C G44C
The yeast fitness of the first is lower: no more than 0.5 for the first, 0.842 for the second.

First: U32C A40C
Second: U32C A40U
The yeast fitness of the first is lower: 0.986 for the first, 1.01 for the second.

U32G G56A G63C and C31U G48C C55A C60G A69G cannot be ordered by yeast fitness: no more than 0.5 for the first, no more than 0.5 for the second.

Going from C31U U53G C61G A70U to U32G G48C A65C, the yeast fitness rises from no more than 0.5 to 0.574.

Compared with C31U G58C U59G C61G, U32C G63C is higher in yeast fitness: no more than 0.5 for the first, 0.759 for the second.

Going from C31U G48A A69U to U32C G67C, the yeast fitness rises from 0.757 to 0.9.

C31U U47A G51U C62U and U32G A42G C61U cannot be ordered by yeast fitness: no more than 0.5 for the first, no more than 0.5 for the second.

Compared with C33G C66A, C33G C66U is higher in yeast fitness: no more than 0.5 for the first, 0.787 for the second.

Compared with C33A C46G C60U, C31U G48A is higher in yeast fitness: 0.76 for the first, 0.949 for the second.

Going from C31U G48C to C33G A45G U64A, the yeast fitness falls from 1 to 0.586.

First: C31U U47G
Second: U32C G52C
The yeast fitness of the first is lower: 0.526 for the first, 0.602 for the second.

First: C31U U59C
Second: U32C C49U G50C
The yeast fitness of the first is higher: 1.02 for the first, 0.638 for the second.

Compared with C33G A42G G52A C62A A70U, C31U U47G G56C is lower in yeast fitness: 0.589 for the first, no more than 0.5 for the second.

Compared with U32C A36G G63A, C31U U47C G63A is higher in yeast fitness: 0.628 for the first, 0.687 for the second.

Going from C33G A37U A40C A69U to U32A A37C, the yeast fitness rises from 0.543 to 0.771.

First: C33A A37U C62A A70C
Second: U32G A42G C46U G51A
The yeast fitness of the first is higher: 0.605 for the first, no more than 0.5 for the second.

Going from U32C U64A to U32G C34U A57G, the yeast fitness falls from 0.789 to 0.561.

For C33A G58C C62G U64G, the yeast fitness was no more than 0.5.

From the RNAGym collection of RNA variant scans (doi:10.1126/science.aae0568)
